Measured values from ChEMBL document CHEMBL3593206, “SAR Studies of Exosite-Binding Substrate-Selective Inhibitors of A Disintegrin And Metalloprotease 17 (ADAM17) and Application as Selective in Vitro Probes” (J Med Chem, 2015).
Active and inactive are the calls of the source. The calls are words filed in the database; no cut-off is given here.

Legend:
[1] = molecular target: T1, 72 kDa type IV collagenase (Homo sapiens, UniProt P08253); experiment: Inhibition of MMP2 (unknown origin) using Mca-KLPGL-Dnp-AR as substrate at 100 uM preincubated for 30 mins followed by substrate addition measured after 1 hr by fluorescence assay relative to control
Summary of the method: (§1)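 Inhibitor as 10-point 1:3 dilutions from 300 μM, 30 min at RT. Substrate added from a 30 μM 3× solution. Single fluorescence read (ex 324/em 393 nm) after 1 h at RT.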
Target sequence in this assay (P08253 110-660 limits assumed): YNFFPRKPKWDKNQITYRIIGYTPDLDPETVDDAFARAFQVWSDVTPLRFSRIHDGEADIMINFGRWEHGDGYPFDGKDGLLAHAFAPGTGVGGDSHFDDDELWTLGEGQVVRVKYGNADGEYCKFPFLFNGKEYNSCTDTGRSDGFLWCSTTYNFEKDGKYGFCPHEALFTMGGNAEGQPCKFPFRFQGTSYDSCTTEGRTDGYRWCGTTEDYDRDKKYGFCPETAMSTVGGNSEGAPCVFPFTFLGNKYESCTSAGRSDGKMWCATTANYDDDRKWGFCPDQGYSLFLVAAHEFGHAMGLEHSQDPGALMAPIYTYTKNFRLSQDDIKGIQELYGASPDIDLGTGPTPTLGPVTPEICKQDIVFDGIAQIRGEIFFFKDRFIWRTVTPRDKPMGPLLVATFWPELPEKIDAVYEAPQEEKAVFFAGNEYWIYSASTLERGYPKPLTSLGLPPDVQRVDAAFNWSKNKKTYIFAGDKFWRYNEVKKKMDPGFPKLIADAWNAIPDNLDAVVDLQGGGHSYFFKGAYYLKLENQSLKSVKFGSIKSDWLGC

[2] = molecular target: T2, Matrix metalloproteinase-9 (Homo sapiens, UniProt P14780); experiment: Inhibition of MMP9 (unknown origin) using Mca-KLPGL-Dnp-AR as substrate at 100 uM preincubated for 30 mins followed by substrate addition measured after 1 hr by fluorescence assay relative to control; summary of the method: as §1
HepG2 = experiment: Cytotoxicity against human HepG2 cells assessed as inhibition of cell viability up to 33 uM after 72 hrs by CellTiter-Glo assay; format: cell-based; conditions: hepg2, 72 h
[3] = molecular target: T3, Disintegrin and metalloproteinase domain-containing protein 10 (Homo sapiens) (UniProt O14672); experiment: Inhibition of ADAM10 in HTSMC assessed as inhibition of PMA-stimulated release of CXCL16 at 10 uM preincubated for 30 mins followed by PMA challenge measured after 4 to 24 hrs by ELISA
T3 sequence (whole entry): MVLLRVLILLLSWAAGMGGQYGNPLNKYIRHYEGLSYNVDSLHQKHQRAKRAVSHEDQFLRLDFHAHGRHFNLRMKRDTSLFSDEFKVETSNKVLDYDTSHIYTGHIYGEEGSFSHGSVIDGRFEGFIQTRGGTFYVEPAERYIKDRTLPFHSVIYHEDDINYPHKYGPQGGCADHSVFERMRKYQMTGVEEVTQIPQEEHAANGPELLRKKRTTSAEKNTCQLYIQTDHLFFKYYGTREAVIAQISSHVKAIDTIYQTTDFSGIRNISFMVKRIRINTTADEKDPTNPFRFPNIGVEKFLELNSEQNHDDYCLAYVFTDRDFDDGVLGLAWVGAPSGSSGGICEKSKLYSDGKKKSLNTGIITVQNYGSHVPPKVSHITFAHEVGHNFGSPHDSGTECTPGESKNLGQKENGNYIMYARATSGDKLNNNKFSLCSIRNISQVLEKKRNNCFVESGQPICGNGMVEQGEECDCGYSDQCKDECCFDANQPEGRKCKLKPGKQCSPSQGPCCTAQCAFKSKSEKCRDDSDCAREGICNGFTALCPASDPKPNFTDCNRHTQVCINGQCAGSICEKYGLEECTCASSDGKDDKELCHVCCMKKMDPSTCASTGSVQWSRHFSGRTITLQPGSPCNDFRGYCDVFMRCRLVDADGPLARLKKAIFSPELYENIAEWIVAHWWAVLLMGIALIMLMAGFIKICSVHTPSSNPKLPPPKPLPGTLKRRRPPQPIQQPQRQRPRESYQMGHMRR

[4] = molecular target: T1, 72 kDa type IV collagenase; experiment: Inhibition of MMP2 (unknown origin) using Mca-KLPGL-Dnp-AR as substrate preincubated for 30 mins followed by substrate addition measured after 1 hr by fluorescence assay; summary of the method: as §1
Target sequence in this assay (P08253 whole entry): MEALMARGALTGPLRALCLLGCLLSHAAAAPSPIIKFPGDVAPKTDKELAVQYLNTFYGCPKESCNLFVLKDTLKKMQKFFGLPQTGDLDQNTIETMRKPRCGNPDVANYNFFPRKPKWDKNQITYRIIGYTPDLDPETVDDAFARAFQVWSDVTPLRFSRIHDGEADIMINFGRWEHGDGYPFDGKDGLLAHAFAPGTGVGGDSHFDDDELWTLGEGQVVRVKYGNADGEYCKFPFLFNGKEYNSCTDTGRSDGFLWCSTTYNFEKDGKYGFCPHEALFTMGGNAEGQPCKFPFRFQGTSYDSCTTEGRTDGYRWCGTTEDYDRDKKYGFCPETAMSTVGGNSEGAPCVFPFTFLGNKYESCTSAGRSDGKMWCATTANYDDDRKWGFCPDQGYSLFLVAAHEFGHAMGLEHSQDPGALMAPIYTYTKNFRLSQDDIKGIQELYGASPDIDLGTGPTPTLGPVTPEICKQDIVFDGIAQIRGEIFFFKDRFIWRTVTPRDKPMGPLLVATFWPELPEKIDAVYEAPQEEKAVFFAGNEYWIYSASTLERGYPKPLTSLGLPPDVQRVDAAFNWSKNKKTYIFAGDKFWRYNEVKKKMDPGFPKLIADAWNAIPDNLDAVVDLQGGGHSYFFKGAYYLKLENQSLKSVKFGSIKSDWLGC

[5] = molecular target: T2, Matrix metalloproteinase-9; experiment: Inhibition of MMP9 (unknown origin) using Mca-KLPGL-Dnp-AR as substrate preincubated for 30 mins followed by substrate addition measured after 1 hr by fluorescence assay; summary of the method: as §1
[6] = molecular target: T4, Disintegrin and metalloproteinase domain-containing protein 17 (Homo sapiens, UniProt P78536); experiment: Inhibition of ADAM17 in human THP1 cells assessed as inhibition of LPS-stimulated TNFalpha cleavage at 25 uM after 1 hr by AlphaScreen assay relative to control; format: cell-based; conditions: THP-1
Summary of the method: (§2)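 THP-1 cells grown in RPMI 1640 with 10% FBS and 0.05 mM 2-mercaptoethanol; 3000 cells per well. Compound given in 3% DMSO for 1 h, then LPS added (1 μg/mL final) and cells incubated overnight at 37 °C. TNFα detected by AlphaScreen using anti-TNFα acceptor beads and streptavidin donor beads, each step 1 h in the dark at RT.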

MDA-MB-231 = experiment: Cytotoxicity against human MDA-MB-231 cells assessed as inhibition of cell viability up to 33 uM after 72 hrs by CellTiter-Glo assay; format: cell-based; conditions: mda-mb-231, 72 h
[7] = molecular target: T3, Disintegrin and metalloproteinase domain-containing protein 10 (Homo sapiens); experiment: Inhibition of ADAM10 in human A549 cells assessed as inhibition of betacellulin shedding at 40 uM after 1 hr by ELISA; format: cell-based
Summary of the method: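 A549 cells were tested for betacellulin shedding at 40 μM, with Marimastat at 10 μM as control.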

[8] = molecular target: T4, Disintegrin and metalloproteinase domain-containing protein 17; experiment: Inhibition of ADAM17 in human EAhy926 cells assessed as inhibition of neprilysin shedding at 15 uM relative to control; format: cell-based
ADAM17 (Homo sapiens) [9] = experiment: Inhibition of ADAM17 in HCC1806 cells assessed as inhibition of DDR1 shedding at 10 to 40 uM by immunoblot analysis relative to control
[10] = molecular target: T4, Disintegrin and metalloproteinase domain-containing protein 17; experiment: Inhibition of ADAM17 in HTSMC assessed as inhibition of DDR1 shedding at 10 to 40 uM by immunoblot analysis relative to control
ADAM17 (Homo sapiens) [11] = experiment: Inhibition of ADAM17 in HCC1806 cells assessed as inhibition of DDR1 shedding by immunoblot analysis
[12] = molecular target: T4, Disintegrin and metalloproteinase domain-containing protein 17; experiment: Inhibition of ADAM17 in human HT1080 cells assessed as inhibition of cell invasion after 5 to 24 hrs by Transwell assay; format: cell-based; conditions: HT-1080
[13] = molecular target: T4, Disintegrin and metalloproteinase domain-containing protein 17; experiment: Inhibition of ADAM17 in human SK-MEL-28 cells assessed as inhibition of notch shedding at 25 uM relative to control; format: cell-based
A549 [14] = experiment: Potentiation of doxorubicin-mediated inhibition of human A549 cell viability at 40 uM incubated for 1 hr followed by doxorubicin addition measured after 72 hrs by CellTiter-Glo assay; format: functional, cell-based
Summary of the method: (§3)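 A549 cells (1250 per well) in serum-free F12 were pretreated 1 h at 37 °C with 40 μM final test compound. Gefitinib, etoposide or doxorubicin was then added as 10-point 1:3 dilutions from 300 μM. After 72 h, viability was read by CellTiter-Glo luminescence and scaled between 100 μM gefitinib (0%) and 1% DMSO (100%).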

A549 [15] = experiment: Potentiation of etoposide-mediated inhibition of human A549 cell viability at 40 uM incubated for 1 hr followed by etoposide addition measured after 72 hrs by CellTiter-Glo assay; format: functional, cell-based; summary of the method: as §3
[16] = molecular target: T4, Disintegrin and metalloproteinase domain-containing protein 17; experiment: Inhibition of ADAM17 in HTSMC assessed as inhibition of DDR1 shedding by immunoblot analysis
[17] = molecular target: T4, Disintegrin and metalloproteinase domain-containing protein 17; experiment: Inhibition of ADAM17 in human THP1 cells assessed as inhibition of LPS-stimulated TNFalpha cleavage after 1 hr by AlphaScreen assay; format: cell-based, THP-1; summary of the method: as §2

T2 sequence (P14780 whole entry): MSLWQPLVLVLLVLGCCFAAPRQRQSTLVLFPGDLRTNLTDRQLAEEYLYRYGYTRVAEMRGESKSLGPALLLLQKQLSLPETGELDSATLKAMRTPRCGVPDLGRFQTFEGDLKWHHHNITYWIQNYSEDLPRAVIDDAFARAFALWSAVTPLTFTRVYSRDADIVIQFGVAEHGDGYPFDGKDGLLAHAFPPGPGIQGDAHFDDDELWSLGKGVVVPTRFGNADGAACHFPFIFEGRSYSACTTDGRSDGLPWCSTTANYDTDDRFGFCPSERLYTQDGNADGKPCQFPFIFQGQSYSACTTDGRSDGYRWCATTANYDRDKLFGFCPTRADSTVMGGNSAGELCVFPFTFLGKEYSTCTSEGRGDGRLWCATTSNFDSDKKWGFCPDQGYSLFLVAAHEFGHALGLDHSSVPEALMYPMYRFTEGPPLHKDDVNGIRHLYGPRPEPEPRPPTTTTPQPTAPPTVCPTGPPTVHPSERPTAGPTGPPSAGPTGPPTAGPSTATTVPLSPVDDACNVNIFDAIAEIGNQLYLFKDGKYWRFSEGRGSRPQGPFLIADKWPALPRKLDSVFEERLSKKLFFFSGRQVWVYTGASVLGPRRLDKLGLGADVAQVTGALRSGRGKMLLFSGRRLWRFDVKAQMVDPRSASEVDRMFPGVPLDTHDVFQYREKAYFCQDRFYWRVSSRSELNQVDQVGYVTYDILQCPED
T4 sequence (P78536 whole entry, the tested form may be a part): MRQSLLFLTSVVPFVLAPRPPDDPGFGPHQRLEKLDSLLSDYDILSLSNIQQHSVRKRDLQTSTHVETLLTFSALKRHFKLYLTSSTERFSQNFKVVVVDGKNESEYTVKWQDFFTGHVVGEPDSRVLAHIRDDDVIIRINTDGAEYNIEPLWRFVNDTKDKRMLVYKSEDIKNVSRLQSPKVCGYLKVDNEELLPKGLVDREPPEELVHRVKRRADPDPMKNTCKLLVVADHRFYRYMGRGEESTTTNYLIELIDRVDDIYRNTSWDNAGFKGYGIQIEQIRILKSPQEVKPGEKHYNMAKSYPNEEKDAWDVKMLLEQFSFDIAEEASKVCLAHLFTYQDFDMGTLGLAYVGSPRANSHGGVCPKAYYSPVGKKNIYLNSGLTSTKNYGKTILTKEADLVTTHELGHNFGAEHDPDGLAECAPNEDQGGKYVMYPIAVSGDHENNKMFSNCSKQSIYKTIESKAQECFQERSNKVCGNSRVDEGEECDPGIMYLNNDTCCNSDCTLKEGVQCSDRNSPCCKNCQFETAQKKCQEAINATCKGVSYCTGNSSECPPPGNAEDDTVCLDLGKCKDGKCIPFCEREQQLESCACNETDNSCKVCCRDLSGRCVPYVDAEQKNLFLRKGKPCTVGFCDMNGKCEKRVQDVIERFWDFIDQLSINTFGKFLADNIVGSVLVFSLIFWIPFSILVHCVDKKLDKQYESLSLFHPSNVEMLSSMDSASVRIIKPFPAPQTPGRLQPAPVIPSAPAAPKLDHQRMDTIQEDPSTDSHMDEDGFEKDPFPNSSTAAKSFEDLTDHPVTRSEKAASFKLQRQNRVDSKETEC

inhibition [1] | inhibition [2] | inhibition [3] | IC50 [4] | IC50 [5] | inhibition [6] | inhibition [7] | inhibition [8] | inhibition (ADAM17 (Homo sapiens) [9]) | inhibition [10] | inhibition (ADAM17 (Homo sapiens) [11]) | inhibition [12] | inhibition [13] | inhibition [16] | IC50 [17] | Compound | Activity (HepG2) | Activity (MDA-MB-231) | Activity (A549 [14]) | Activity (A549 [15])
0% | 13% | 0% | > 100 µM | > 100 µM | 36% | 0% | 62% | – | – | – | – | – | – | – | O=C1NC[C@H](Cc2ccccc2)N(C[C@@H]2CCCN2C[C@@H](CC2CCCCC2)N2C[C@H](Cc3ccc(O)cc3)N(CCc3ccccc3)C(=O)C2=O)C1=O | Non-toxic | Non-toxic | – | –
0% | 0% | 0% | > 100 µM | > 100 µM | 57% | 0% | – | – | – | – | – | – | – | – | CCCC[C@H]1CN([C@@H](Cc2ccc(O)cc2)CN2CCC[C@H]2CN2C(=O)C(=O)NC[C@H]2Cc2ccc3ccccc3c2)C(=O)C(=O)N1CCC12CC3CC(CC(C3)C1)C2 | – | – | – | –
– | – | 0% | – | – | 43% | 0% | – | 59% | 59% | Dose-dependent effect | Dose-dependent effect | 0% | Dose-dependent effect | 100 µM | O=C1NC[C@@H](Cc2ccc(O)cc2)N(C[C@@H]2CCCN2C[C@@H](Cc2ccc3ccccc3c2)N2CC(Cc3ccc(O)cc3)N(CCC34CC5CC(CC(C5)C3)C4)C(=O)C2=O)C1=O (single isomer, unassigned) | Non-toxic | Non-toxic | inactive | inactive
